Experimental data published in ChEMBL document CHEMBL4371062, “Synthesis, biological evaluation and molecular docking study of 1,2,3-1H-triazoles having 4H-pyrano[2,3-d]pyrimidine as potential Mycobacterium tuberculosis protein tyrosine phosphatase B inhibitors” (Bioorg Med Chem Lett, 2019).
In brackets after ≈: the same amount, converted by molar mass. Activity calls are given as the source filed them. The calls are words filed in the database; no cut-off is given here.

Assays:
[1] = target: T1, Phosphotyrosine protein phosphatase (Mycobacterium tuberculosis, UniProt A0A045ISB3); experiment: Inhibition of Mycobacterium tuberculosis PTPB using pNPP as substrate preincubated for 15 mins followed by substrate addition and measured after 2 to 6 mins
T1 sequence (A0A045ISB3 whole entry): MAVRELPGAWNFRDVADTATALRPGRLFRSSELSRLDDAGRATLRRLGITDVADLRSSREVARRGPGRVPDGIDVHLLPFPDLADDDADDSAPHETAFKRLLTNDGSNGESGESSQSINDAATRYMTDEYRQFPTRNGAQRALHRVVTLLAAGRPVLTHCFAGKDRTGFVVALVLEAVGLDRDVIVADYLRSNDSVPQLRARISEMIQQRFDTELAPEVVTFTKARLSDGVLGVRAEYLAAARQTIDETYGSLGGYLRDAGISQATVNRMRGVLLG
Procedure, shortened: (§1)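 Recombinant M. tuberculosis PtpB, cloned, expressed and purified as previously described, assayed with p-nitrophenyl phosphate as substrate. IC50 is the mean of three independent experiments.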

[2] = Antioxidant activity assessed as ABTS radical scavenging activity by measuring trolox equivalent antioxidant capacity after 6 mins by UV/Vis spectrophotometric analysis; format: functional
[3] = target: T2, Phosphotyrosine protein phosphatase (Mycobacterium tuberculosis) (UniProt A0A045ISB3); experiment: Inhibition of Mycobacterium tuberculosis PTPB up to 100 uM using pNPP as substrate preincubated for 15 mins followed by substrate addition and measured after 2 to 6 mins; procedure, shortened: as §1
T2 sequence (whole entry): T1 sequence (A0A045ISB3 whole entry)

[4] = target: T1, Phosphotyrosine protein phosphatase; experiment: Competitive inhibition of Mycobacterium tuberculosis PTPB using varying levels of pNPP as substrate preincubated for 15 mins followed by substrate addition and measured after 2 to 6 mins by Lineweaver-burk plot analysis
Procedure, shortened: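 Substrate pNPP was varied at fixed inhibitor levels of 0, 1, 1.5, 2, 3 and 4 µM, with p-nitrophenol release treated by Michaelis-Menten kinetics. Mechanism was judged from Lineweaver-Burk double-reciprocal plots (1/Vmax y-intercept, KMapp/Vmax slope, −1/KMapp x-intercept). Ki was derived from these plots.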

[5] = target: T2, Phosphotyrosine protein phosphatase (Mycobacterium tuberculosis); experiment: Ratio of IC50 for inhibition of Mycobacterium tuberculosis PTPB to Ki for competitive inhibition of Mycobacterium tuberculosis PTPB
Plasmodium falciparum = experiment: Antimalarial activity against synchronized ring stage of Plasmodium falciparum measured after 48 hrs; format: functional, organism-based
[6] = system: Mycobacterium tuberculosis; experiment: Antitubercular activity against Mycobacterium tuberculosis H37Rv at 100 ug/ml after 28 days by Lowensteine-Jensen method relative to control; format: functional; conditions: 672 h
[7] = system: Mycobacterium tuberculosis; experiment: Antitubercular activity against Mycobacterium tuberculosis H37Rv assessed as reduction in relative light units at 5 ug/ml after 72 hrs by luciferase reporter phage assay relative to control; format: functional
[8] = system: Mycobacterium tuberculosis; experiment: Antitubercular activity against Mycobacterium tuberculosis H37Rv assessed as reduction in relative light units at 25 ug/ml after 72 hrs by luciferase reporter phage assay relative to control; format: functional

SMILES	IC50 [1]	also measured
CCOC(=O)C1=C(C)Oc2nc(C)n(Cc3cn([C@@H]4O[C@H](COC(C)=O)[C@@H](OC(C)=O)[C@H](OC(C)=O)[C@H]4OC(C)=O)nn3)c(=O)c2C1c1ccccc1 (stereo not given in full)	47 µM	–
CCOC(=O)C1=C(C)Oc2nc(C)n(Cc3cn([C@@H]4O[C@H](COC(C)=O)[C@@H](OC(C)=O)[C@H](OC(C)=O)[C@H]4OC(C)=O)nn3)c(=O)c2C1c1ccccc1Cl (stereo not given in full)	33.2 µM	–
CCOC(=O)C1=C(C)Oc2nc(C)n(Cc3cn([C@@H]4O[C@H](COC(C)=O)[C@@H](OC(C)=O)[C@H](OC(C)=O)[C@H]4OC(C)=O)nn3)c(=O)c2C1c1ccc(N(C)C)cc1 (stereo not given in full)	32 µM	–
CCOC(=O)C1=C(N)Oc2[nH]c(=O)[nH]c(=O)c2C1[C@H](O)[C@@H](O)[C@H](O[C@H]1O[C@H](CO)[C@@H](O)[C@H](O)[C@H]1O)[C@H](O)CO (stereo not given in full)	–	Activity [2]: 5.24 µM
CCOC(=O)C1=C(C)Oc2nc(C)n(Cc3cn([C@@H]4O[C@H](COC(C)=O)[C@@H](OC(C)=O)[C@H](OC(C)=O)[C@H]4OC(C)=O)nn3)c(=O)c2C1c1ccccc1OC (stereo not given in full)	35 µM	–
CCOC(=O)C1=C(C)Oc2nc(C)n(Cc3cn([C@@H]4O[C@H](COC(C)=O)[C@@H](OC(C)=O)[C@H](OC(C)=O)[C@H]4OC(C)=O)nn3)c(=O)c2C1c1ccc(C)cc1 (stereo not given in full)	–	inhibition [3]: inactive; Ki [4]: 2.16 µM; Ratio [5]: 1.63
CCOC(=O)C1=C(C)Oc2nc(C)n(Cc3cn([C@@H]4O[C@H](COC(C)=O)[C@@H](OC(C)=O)[C@H](OC(C)=O)[C@H]4OC(C)=O)nn3)c(=O)c2C1c1cc(OC)c(O)c(OC)c1 (stereo not given in full)	2.22 µM	–
CCOC(=O)C1=C(C)Oc2nc(C)n(Cc3cn([C@@H]4O[C@H](COC(C)=O)[C@@H](OC(C)=O)[C@H](OC(C)=O)[C@H]4OC(C)=O)nn3)c(=O)c2C1c1ccc(C(C)C)cc1 (stereo not given in full)	–	inhibition [3]: inactive; Ki [4]: 1.1 µM; Ratio [5]: 1.42
CCOC(=O)C1=C(C)Oc2nc(C)n(Cc3cn([C@@H]4O[C@H](COC(C)=O)[C@@H](OC(C)=O)[C@H](OC(C)=O)[C@H]4OC(C)=O)nn3)c(=O)c2C1c1ccc(O)c(OC)c1 (stereo not given in full)	7.51 µM	–
CCOC(=O)C1=C(C)Oc2nc(C)n(Cc3cn([C@@H]4O[C@H](COC(C)=O)[C@@H](OC(C)=O)[C@H](OC(C)=O)[C@H]4OC(C)=O)nn3)c(=O)c2C1c1ccc(Br)cc1 (stereo not given in full)	–	inhibition [3]: inactive; Ki [4]: 1.8 µM; Ratio [5]: 1.23
CCOC(=O)C1=C(N)Oc2[nH]c(=O)[nH]c(=O)c2C1c1c(C)nn(-c2ccccc2)c1-n1ccnc1 (stereo not given)	–	IC50 (Plasmodium falciparum): 0.062 µg/mL (≈ 0.13 µM); inhibition at 100 µg/mL [6]: 92%
CCOC(=O)C1=C(C)Oc2nc(C)n(Cc3cn([C@@H]4O[C@H](COC(C)=O)[C@@H](OC(C)=O)[C@H](OC(C)=O)[C@H]4OC(C)=O)nn3)c(=O)c2C1c1ccc(OCC)c(O)c1 (stereo not given in full)	3.53 µM	–
CCOC(=O)C1=C(C)Oc2nc(C)n(Cc3cn([C@@H]4O[C@H](COC(C)=O)[C@@H](OC(C)=O)[C@H](OC(C)=O)[C@H]4OC(C)=O)nn3)c(=O)c2C1c1cccc([N+](=O)[O-])c1 (stereo not given in full)	45 µM	–
CC(=O)OC[C@H]1O[C@@H](OCc2cn(Cc3ccc4ccccc4n3)nn2)[C@H](OC(C)=O)[C@@H](OC(C)=O)[C@H]1OC(C)=O	–	inhibition at 5 µg/mL [7]: 76%; inhibition at 25 µg/mL [8]: 78%
CCOC(=O)C1=C(C)Oc2nc(C)n(Cc3cn([C@@H]4O[C@H](COC(C)=O)[C@@H](OC(C)=O)[C@H](OC(C)=O)[C@H]4OC(C)=O)nn3)c(=O)c2C1c1cccc(O)c1 (stereo not given in full)	35.9 µM	–
CCOC(=O)C1=C(C)Oc2nc(C)n(Cc3cn([C@@H]4O[C@H](COC(C)=O)[C@@H](OC(C)=O)[C@H](OC(C)=O)[C@H]4OC(C)=O)nn3)c(=O)c2C1c1ccc(O)cc1 (stereo not given in full)	35.3 µM	–
CCOC(=O)C1=C(C)Oc2nc(C)n(Cc3cn([C@@H]4O[C@H](COC(C)=O)[C@@H](OC(C)=O)[C@H](OC(C)=O)[C@H]4OC(C)=O)nn3)c(=O)c2C1c1ccc(O)c(OCC)c1 (stereo not given in full)	7.94 µM	–
CCOC(=O)C1=C(C)Oc2nc(C)n(Cc3cn([C@@H]4O[C@H](COC(C)=O)[C@@H](OC(C)=O)[C@H](OC(C)=O)[C@H]4OC(C)=O)nn3)c(=O)c2C1c1ccc(Cl)cc1Cl (stereo not given in full)	44 µM	–
CCOC(=O)C1=C(C)Oc2nc(C)n(Cc3cn([C@@H]4O[C@H](COC(C)=O)[C@@H](OC(C)=O)[C@H](OC(C)=O)[C@H]4OC(C)=O)nn3)c(=O)c2C1c1cc(OC)cc(OC)c1 (stereo not given in full)	32.5 µM	–
CCOC(=O)C1=C(C)Oc2nc(C)n(Cc3cn([C@@H]4O[C@H](COC(C)=O)[C@@H](OC(C)=O)[C@H](OC(C)=O)[C@H]4OC(C)=O)nn3)c(=O)c2C1c1ccc([N+](=O)[O-])cc1 (stereo not given in full)	33 µM	–
CCOC(=O)C1=C(C)Oc2nc(C)n(Cc3cn([C@@H]4O[C@H](COC(C)=O)[C@@H](OC(C)=O)[C@H](OC(C)=O)[C@H]4OC(C)=O)nn3)c(=O)c2C1c1cccc(OC)c1 (stereo not given in full)	28.2 µM	–
CCOC(=O)C1=C(C)Oc2nc(C)n(Cc3cn([C@@H]4O[C@H](COC(C)=O)[C@@H](OC(C)=O)[C@H](OC(C)=O)[C@H]4OC(C)=O)nn3)c(=O)c2C1c1ccccc1O (stereo not given in full)	29 µM	–
CCOC(=O)C1=C(C)Oc2nc(C)n(Cc3cn([C@@H]4O[C@H](COC(C)=O)[C@@H](OC(C)=O)[C@H](OC(C)=O)[C@H]4OC(C)=O)nn3)c(=O)c2C1c1cccc(Cl)c1 (stereo not given in full)	9.52 µM	–
CCOC(=O)C1=C(C)Oc2nc(C)n(Cc3cn([C@@H]4O[C@H](COC(C)=O)[C@@H](OC(C)=O)[C@H](OC(C)=O)[C@H]4OC(C)=O)nn3)c(=O)c2C1c1ccc(OC)cc1 (stereo not given in full)	29 µM	–
CCOC(=O)C1=C(C)Oc2nc(C)n(Cc3cn([C@@H]4O[C@H](COC(C)=O)[C@@H](OC(C)=O)[C@H](OC(C)=O)[C@H]4OC(C)=O)nn3)c(=O)c2C1c1ccc(Cl)cc1 (stereo not given in full)	35.3 µM	–
CCOC(=O)C1=C(C)Oc2nc(C)n(Cc3cn([C@@H]4O[C@H](COC(C)=O)[C@@H](OC(C)=O)[C@H](OC(C)=O)[C@H]4OC(C)=O)nn3)c(=O)c2C1c1cc(OC)c(O)c([N+](=O)[O-])c1 (stereo not given in full)	1.56 µM	–
CCOC(=O)C1=C(C)Oc2nc(C)n(Cc3cn([C@@H]4O[C@H](COC(C)=O)[C@@H](OC(C)=O)[C@H](OC(C)=O)[C@H]4OC(C)=O)nn3)c(=O)c2C1c1ccccc1[N+](=O)[O-] (stereo not given in full)	35.1 µM	–
